Data from ChEMBL document CHEMBL4145441, “Discovery of N-(5-((5-chloro-4-((2-(isopropylsulfonyl)phenyl)amino)pyrimidin-2-yl)amino)-4-methoxy-2-(4-methyl-1,4-diazepan-1-yl)phenyl)acrylamide (CHMFL-ALK/EGFR-050) as a potent ALK/EGFR dual kinase inhibitor capable of overcoming a variety of ALK/EGFR associated drug resistant mutants in NSCLC” (Eur J Med Chem, 2017).
Calls of active or inactive are those of the source. No cut-off for these calls is given here.

Assays:
[1] = Antiproliferative activity against mouse BAF3 cells after 72 hrs by CellTiter-Glo assay; assay type: cell-based
[2] = AUC (0 to t) in Sprague-Dawley rat at 1 mg/kg, iv; assay type: ADME, organism-based; conditions: in vivo
In short: (§1)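 Rats dosed once intravenously at 1 mg/kg or orally at 10 mg/kg. Plasma exposure parameters derived: AUC0-t, AUC0-∞, MRT(0-t), Cmax, Tmax, T1/2 and oral bioavailability (F%). Values reported as mean ± spread.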

PC-9 = assay: Antiproliferative activity against human PC9 cells harboring EGFR del19 mutant after 72 hrs by CellTiter-Glo assay; assay type: functional; conditions: PC-9, 72 h
HCC827 = assay: Antiproliferative activity against human HCC827 cells harboring EGFR del19 mutant after 72 hrs by CellTiter-Glo assay; assay type: functional; conditions: HCC827, 72 h
NCI-H3122 [3] = assay: Induction of apoptosis in human NCI-H3122 cells assessed as increase in cleaved caspase-3 expression level at 300 nM after 24 hrs by Western blot method; assay type: functional, cell-based
Mus musculus [4] = assay: Toxicity in nu/nu mouse xenografted with human NCI-H3122 cells assessed as change in body weight at 10 to 40 mg/kg, po qd administered for 28 days; assay type: organism-based; conditions: in vivo, 672 h
[5] = MRT (0 to t) in Sprague-Dawley rat at 10 mg/kg, po; assay type: ADME, organism-based; conditions: in vivo
In short: (§2)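 Pharmacokinetics in rats given a single dose either intravenously at 1 mg/kg or orally at 10 mg/kg. Plasma parameters derived include AUC0-t, AUC0-∞, MRT(0-t), Cmax, Tmax, T1/2 and oral F (%).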

[6] = molecular target: T1, Epidermal growth factor receptor (Homo sapiens, UniProt P00533); assay: Inhibition of EGFR in human PC9 cells assessed as inhibition of ERK-1/2 phosphorylation at Thr202/Tyr204 residues at 30 nM after 4 hrs by immunoblotting method; assay type: cell-based
NCI-H1975 [7] = assay: Induction of apoptosis in human NCI-H1975 cells assessed as increase in cleaved caspase-3 expression level at 300 nM to 1 uM after 24 hrs by Western blot method; assay type: functional, cell-based
[8] = molecular target: T2, ALK tyrosine kinase receptor (Homo sapiens, UniProt Q9UM73); assay: Inhibition of ALK in human NCI-H3122 cells harboring EML4-fused ALK assessed as reduction in ALK-induced AKT phosphorylation at Ser473 residue up to 3 uM after 2 hrs by immunoblot method; assay type: cell-based
Target sequence in this assay (Q9UM73 19-1620 limits assumed): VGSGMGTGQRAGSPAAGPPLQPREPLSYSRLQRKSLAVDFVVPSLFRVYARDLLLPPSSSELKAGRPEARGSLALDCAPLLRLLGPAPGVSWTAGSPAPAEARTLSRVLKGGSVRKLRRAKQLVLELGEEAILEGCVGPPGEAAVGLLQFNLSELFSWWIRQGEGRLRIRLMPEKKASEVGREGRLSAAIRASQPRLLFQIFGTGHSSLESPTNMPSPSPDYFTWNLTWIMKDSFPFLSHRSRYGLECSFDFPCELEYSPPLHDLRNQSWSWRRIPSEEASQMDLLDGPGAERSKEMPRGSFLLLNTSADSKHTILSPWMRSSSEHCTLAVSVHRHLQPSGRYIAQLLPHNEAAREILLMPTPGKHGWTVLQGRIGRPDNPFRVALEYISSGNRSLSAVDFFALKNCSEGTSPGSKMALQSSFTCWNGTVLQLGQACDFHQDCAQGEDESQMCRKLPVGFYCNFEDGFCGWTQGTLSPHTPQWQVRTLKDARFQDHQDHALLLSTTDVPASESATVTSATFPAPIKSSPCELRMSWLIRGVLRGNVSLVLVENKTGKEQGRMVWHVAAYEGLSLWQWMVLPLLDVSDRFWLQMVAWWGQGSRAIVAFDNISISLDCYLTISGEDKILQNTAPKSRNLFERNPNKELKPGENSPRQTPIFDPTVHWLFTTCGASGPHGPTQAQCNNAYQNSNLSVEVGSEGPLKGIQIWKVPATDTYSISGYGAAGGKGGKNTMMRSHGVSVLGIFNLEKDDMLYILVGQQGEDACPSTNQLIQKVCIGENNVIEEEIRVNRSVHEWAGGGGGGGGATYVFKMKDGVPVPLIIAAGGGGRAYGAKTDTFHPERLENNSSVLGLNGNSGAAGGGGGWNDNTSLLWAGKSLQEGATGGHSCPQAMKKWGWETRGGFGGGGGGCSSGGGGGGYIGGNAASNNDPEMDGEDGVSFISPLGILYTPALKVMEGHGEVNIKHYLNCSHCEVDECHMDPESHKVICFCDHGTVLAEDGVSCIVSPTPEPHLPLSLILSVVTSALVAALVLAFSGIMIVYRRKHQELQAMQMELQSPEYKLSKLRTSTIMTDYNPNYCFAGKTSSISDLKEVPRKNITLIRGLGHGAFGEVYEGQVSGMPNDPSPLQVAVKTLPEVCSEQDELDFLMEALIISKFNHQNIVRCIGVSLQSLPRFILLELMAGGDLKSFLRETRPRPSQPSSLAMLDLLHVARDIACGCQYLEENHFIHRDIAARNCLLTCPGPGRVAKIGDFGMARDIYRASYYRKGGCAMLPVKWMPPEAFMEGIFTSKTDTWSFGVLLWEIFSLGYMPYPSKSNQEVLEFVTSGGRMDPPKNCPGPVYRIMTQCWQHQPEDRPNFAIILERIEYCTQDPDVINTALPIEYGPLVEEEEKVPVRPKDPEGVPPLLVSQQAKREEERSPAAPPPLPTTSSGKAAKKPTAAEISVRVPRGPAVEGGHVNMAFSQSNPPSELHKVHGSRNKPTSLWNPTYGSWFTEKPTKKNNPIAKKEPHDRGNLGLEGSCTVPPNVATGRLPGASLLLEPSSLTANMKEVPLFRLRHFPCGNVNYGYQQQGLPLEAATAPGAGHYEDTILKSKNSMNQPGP

NCI-H3122 [9] = assay: Cell cycle arrest in human NCI-H3122 cells assessed as accumulation at G0/G1 phase at 0.03 to 0.3 uM after 24 hrs by propidium iodide/RNase staining-based flow cytometry; assay type: functional
Mus musculus [10] = assay: Toxicity in nu/nu mouse xenografted with human NCI-H1975 cells assessed as change in body weight at 10 to 40 mg/kg, po qd administered for 21 days; conditions: in vivo, 504 h
[11] = molecular target: T1, Epidermal growth factor receptor; assay: Inhibition of EGFR in human A549 cells assessed as reduction in EGF-induced ERK phosphorylation at Thr202/Tyr204 residues up to 3 uM after 4 hrs by immunoblotting method; assay type: cell-based
[12] = Antiproliferative activity against CHL cells after 72 hrs by CellTiter-Glo assay; assay type: cell-based, Cricetulus griseus; conditions: chinese hamster
[13] = molecular target: ALK tyrosine kinase receptor (Homo sapiens, UniProt Q9UM73, R1275Q); assay: Inhibition of recombinant human N-terminal GST/His6-fused ALK R1275Q mutant expressed in Sf9 insect cells using Tyr 1 peptide as substrate after 1 hr by Z-LYTE assay
[14] = molecular target: T2, ALK tyrosine kinase receptor; assay: Inhibition of recombinant human wild-type GST-tagged ALK expressed in Baculovirus expression system using Tyr 1 peptide as substrate after 1 hr by Z-LYTE assay
Target sequence in this assay (Q9UM73 whole entry, the tested form may be a part): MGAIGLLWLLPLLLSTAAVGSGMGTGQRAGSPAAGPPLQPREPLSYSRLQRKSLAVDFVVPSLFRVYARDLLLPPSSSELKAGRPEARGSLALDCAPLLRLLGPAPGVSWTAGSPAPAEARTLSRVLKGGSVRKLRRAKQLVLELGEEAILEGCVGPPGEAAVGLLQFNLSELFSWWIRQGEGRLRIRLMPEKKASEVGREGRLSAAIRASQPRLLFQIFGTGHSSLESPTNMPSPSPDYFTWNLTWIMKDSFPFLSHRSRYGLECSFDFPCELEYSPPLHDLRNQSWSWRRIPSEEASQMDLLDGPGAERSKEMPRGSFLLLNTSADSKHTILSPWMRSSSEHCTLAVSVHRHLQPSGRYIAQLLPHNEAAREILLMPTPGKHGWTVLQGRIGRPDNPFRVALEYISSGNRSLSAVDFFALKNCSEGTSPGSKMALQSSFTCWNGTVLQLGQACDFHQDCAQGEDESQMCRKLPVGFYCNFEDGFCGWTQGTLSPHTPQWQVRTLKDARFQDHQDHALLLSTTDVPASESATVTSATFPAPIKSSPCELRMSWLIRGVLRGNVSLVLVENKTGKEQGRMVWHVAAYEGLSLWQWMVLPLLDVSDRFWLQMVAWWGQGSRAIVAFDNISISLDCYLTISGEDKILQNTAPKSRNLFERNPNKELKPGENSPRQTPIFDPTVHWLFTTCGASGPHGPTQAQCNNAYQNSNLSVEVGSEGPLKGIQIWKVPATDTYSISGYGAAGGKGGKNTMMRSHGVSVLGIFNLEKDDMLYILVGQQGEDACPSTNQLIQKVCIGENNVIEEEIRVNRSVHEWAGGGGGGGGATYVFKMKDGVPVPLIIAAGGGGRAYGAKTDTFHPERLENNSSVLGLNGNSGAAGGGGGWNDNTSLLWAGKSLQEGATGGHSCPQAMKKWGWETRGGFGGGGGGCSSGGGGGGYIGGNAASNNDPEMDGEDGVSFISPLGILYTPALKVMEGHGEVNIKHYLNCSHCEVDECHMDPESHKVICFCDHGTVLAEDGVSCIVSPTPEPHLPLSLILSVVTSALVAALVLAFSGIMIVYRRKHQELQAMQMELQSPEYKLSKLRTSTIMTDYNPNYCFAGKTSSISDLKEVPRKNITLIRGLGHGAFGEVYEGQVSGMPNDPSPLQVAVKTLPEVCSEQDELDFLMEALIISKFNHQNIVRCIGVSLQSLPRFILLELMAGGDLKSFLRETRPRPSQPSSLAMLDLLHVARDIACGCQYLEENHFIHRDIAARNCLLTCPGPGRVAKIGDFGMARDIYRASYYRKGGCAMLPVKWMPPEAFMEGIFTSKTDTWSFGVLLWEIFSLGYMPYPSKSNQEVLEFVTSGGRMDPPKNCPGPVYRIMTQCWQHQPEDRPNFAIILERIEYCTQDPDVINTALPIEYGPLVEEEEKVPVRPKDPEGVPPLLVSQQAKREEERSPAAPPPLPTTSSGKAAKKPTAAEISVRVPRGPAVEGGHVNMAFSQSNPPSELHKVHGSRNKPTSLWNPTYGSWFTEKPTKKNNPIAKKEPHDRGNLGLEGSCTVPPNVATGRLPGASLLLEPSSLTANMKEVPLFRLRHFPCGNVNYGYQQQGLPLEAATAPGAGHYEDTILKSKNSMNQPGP

NCI-H1975 [15] = assay: Antitumor activity against human NCI-H1975 cells xenografted in nu/nu mouse assessed as tumor growth inhibition at 20 mg/kg, po qd administered for 21 days; conditions: 504 h, read-out: TGI
[16] = Oral bioavailability in Sprague-Dawley rat at 10 mg/kg; assay type: ADME, organism-based; conditions: in vivo; in short: as §2
[17] = molecular target: T2, ALK tyrosine kinase receptor; assay: Inhibition of ALK phosphorylation at Tyr1604 residue in human NCI-H3122 cells harboring EML4-fused ALK at 100 nM after 2 hrs by immunoblot method; assay type: cell-based
Target sequence in this assay (Q9UM73 19-1620 limits assumed): as the sequence (Q9UM73 19-1620 limits assumed) above

[18] = molecular target: T1, Epidermal growth factor receptor; assay: Inhibition of EGFR in human A549 cells assessed as reduction in EGF-induced 4EBP1 phosphorylation at Thr37/46 site up to 3 uM after 4 hrs by immunoblotting method; assay type: cell-based
NCI-H3122 [19] = assay: Induction of apoptosis in human NCI-H3122 cells assessed as increase in cleaved PARP expression level at 300 nM after 24 hrs by Western blot method; assay type: functional, cell-based
[20] = molecular target: T2, ALK tyrosine kinase receptor; assay: Reversible inhibition of ALK phosphorylation at Tyr1604 residue in human NCI-H3122 cells at 30 to 300 nM measured 1 to 24 hrs post compound wash out by immunoblotting method; assay type: cell-based
Target sequence in this assay (Q9UM73 19-1620 limits assumed): as above

[21] = molecular target: ALK tyrosine kinase receptor (Homo sapiens, UniProt Q9UM73, L1196M); assay: Inhibition of recombinant human N-terminal GST/His6-fused ALK L1196M mutant expressed in Sf9 insect cells using Tyr 1 peptide as substrate after 1 hr by Z-LYTE assay
[22] = AUC (0 to t) in Sprague-Dawley rat at 10 mg/kg, po; assay type: ADME, organism-based; conditions: in vivo; in short: as §1
[23] = system: ALK tyrosine kinase receptor (Homo sapiens), Q9UM73 [F1174L]
[24] = molecular target: T1, Epidermal growth factor receptor; assay: Inhibition of EGFR in human A549 cells assessed as reduction in EGF-induced AKT phosphorylation at Thr308 residue up to 3 uM after 4 hrs by immunoblotting method; assay type: cell-based
Homo sapiens [25] = species: Homo sapiens; assay: Selectivity ratio of GI50 for inhibition of TEL-fused EGFR C797S mutant (unknown origin) expressed in mouse BAF3 cells assessed as decrease in cell proliferation to GI50 for TEL-fused EGFR (unknown origin) expressed in mouse BAF3 cells assessed as decrease in cell proliferation; assay type: cell-based
NCI-H3255 = assay: Antiproliferative activity against human H3255 cells harboring EGFR L858R mutant after 72 hrs by CellTiter-Glo assay; assay type: functional; conditions: NCI-H3255, 72 h
Homo sapiens [26] = species: Homo sapiens; assay: Selectivity index, ratio of IC50 for recombinant human GST-tagged EGFR L858R mutant to IC50 for recombinant human GST-tagged EGFR T790M mutant
[27] = molecular target: ALK tyrosine kinase receptor (Homo sapiens, UniProt Q9UM73, F1174L); assay: Inhibition of recombinant human N-terminal GST/His6-fused ALK F1174L mutant expressed in Sf9 insect cells using Tyr 1 peptide as substrate after 1 hr by Z-LYTE assay
[28] = Half life in Sprague-Dawley rat at 10 mg/kg, po; assay type: ADME, organism-based; conditions: in vivo; in short: as §1
Homo sapiens [29] = species: Homo sapiens; assay: Selectivity index, ratio of IC50 for recombinant human GST-tagged EGFR L858R mutant to IC50 for recombinant human GST-tagged EGFR L858R/T790M mutant
[30] = molecular target: T1, Epidermal growth factor receptor; assay: Inhibition of EGFR in human A549 cells assessed as reduction in EGF-induced eIF4E phosphorylation at Ser209 residue up to 3 uM after 4 hrs by immunoblotting method; assay type: cell-based

T1 sequence (P00533 whole entry): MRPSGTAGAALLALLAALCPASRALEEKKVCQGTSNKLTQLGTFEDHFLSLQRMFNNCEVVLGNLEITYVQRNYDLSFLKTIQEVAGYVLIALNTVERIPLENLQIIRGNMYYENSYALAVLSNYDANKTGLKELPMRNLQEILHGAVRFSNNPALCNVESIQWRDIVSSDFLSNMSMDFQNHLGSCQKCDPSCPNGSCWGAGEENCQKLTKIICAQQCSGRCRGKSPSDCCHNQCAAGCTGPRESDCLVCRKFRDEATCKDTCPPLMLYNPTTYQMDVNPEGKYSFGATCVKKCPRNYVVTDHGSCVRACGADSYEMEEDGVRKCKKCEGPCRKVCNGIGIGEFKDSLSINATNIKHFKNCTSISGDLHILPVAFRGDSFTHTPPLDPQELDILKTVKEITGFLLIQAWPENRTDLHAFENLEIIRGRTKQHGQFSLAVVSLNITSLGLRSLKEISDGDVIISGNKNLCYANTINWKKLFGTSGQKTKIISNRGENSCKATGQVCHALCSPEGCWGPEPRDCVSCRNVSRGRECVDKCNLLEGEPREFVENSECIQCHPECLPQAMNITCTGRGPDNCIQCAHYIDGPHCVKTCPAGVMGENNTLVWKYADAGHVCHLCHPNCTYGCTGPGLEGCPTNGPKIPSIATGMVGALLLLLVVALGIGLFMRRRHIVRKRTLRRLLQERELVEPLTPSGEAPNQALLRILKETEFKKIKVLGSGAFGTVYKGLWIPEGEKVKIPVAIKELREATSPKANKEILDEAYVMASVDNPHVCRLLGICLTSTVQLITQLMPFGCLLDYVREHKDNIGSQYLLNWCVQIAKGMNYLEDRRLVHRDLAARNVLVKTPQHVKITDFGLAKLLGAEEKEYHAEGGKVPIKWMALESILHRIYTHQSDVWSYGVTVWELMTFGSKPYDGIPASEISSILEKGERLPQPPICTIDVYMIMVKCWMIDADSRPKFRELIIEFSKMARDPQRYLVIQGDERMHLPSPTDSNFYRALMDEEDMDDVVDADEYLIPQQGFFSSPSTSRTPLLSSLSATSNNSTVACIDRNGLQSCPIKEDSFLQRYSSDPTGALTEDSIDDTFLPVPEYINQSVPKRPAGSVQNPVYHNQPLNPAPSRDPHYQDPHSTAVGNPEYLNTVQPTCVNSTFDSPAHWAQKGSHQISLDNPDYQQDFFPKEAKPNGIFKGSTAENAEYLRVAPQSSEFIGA
ALK tyrosine kinase receptor (Homo sapiens, UniProt Q9UM73, F1174L), sequence (Q9UM73 19-1620 F1174L limits assumed): as the sequence (Q9UM73 19-1620 limits assumed) above, with F1156L counted along it
ALK tyrosine kinase receptor (Homo sapiens), Q9UM73 [F1174L], sequence (Q9UM73 whole entry F1174L): as the sequence (Q9UM73 whole entry, the tested form may be a part) above, with F1174L counted along it
ALK tyrosine kinase receptor (Homo sapiens, UniProt Q9UM73, R1275Q), sequence (Q9UM73 19-1620 R1275Q limits assumed): as the sequence (Q9UM73 19-1620 limits assumed) above, with R1257Q counted along it
ALK tyrosine kinase receptor (Homo sapiens, UniProt Q9UM73, L1196M), sequence (Q9UM73 19-1620 L1196M limits assumed): as the sequence (Q9UM73 19-1620 limits assumed) above, with L1178M counted along it

For `C=CC(=O)Nc1cc(Nc2ncc(Cl)c(Nc3ccccc3S(=O)(=O)C(C)C)n2)c(OC)cc1N1CCCN(C)CC1`, the GI50 at 72 h [1] was 1200 nM, the AUC(0-t) [2] was 707 ng·h/mL and the GI50 (PC-9) was 15 nM. The GI50 (HCC827) was 6.2 nM, the Activity (NCI-H3122 [3]) was “Active” and the Activity (Mus musculus [4]) was “Non-Toxic”. For the same molecule, the MRT last [5] was 4.12 h, the inhibition [6] was “Active” and the Activity (NCI-H1975 [7]) was “Active”. For the same molecule, the inhibition [8] was “Active”, the Activity (NCI-H3122 [9]) was “Active” and the Activity (Mus musculus [10]) was “Non-Toxic”. For the same molecule, the inhibition [11] was “inactive”, the GI50 at 72 h [12] was 3500 nM and the IC50 [13] was 0.82 nM. For the same molecule, the IC50 [14] was 9.8 nM, the inhibition in vivo at 20 mg/kg (NCI-H1975 [15]) was 96% and the bioavailability [16] was 16.1%. The inhibition [17] was “Active”, the inhibition [18] was “inactive” and the Activity (NCI-H3122 [19]) was “Active”. The inhibition [20] was “Active”, the IC50 [21] was 0.59 nM and the AUC(0-t) [22] was 1140 ng·h/mL. For the same molecule, the GI50 [23] was 29 nM, the inhibition [24] was “inactive” and the RatioGI50 (Homo sapiens [25]) was 15. For the same molecule, the GI50 (NCI-H3255) was 31 nM, the Ratio IC50 (Homo sapiens [26]) was 20 to 30 and the IC50 [27] was 0.92 nM. The half-life [28] was 1.75 h, the Ratio IC50 (Homo sapiens [29]) was 20 to 30 and the inhibition [30] was “inactive”.
